PAX8 reporter: lowers PAX8-driven luciferase in RMG-I cells. hit rate 1.2% among 360,000. RMG-I TPO-luciferase reporter, SteadyGlo, 24 h. inhibition, % at 12.6 µM;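 active = mean replicate inhibition at least 60% with every replicate also reaching 60%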;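 also: luciferase light reporting Pax8 driven TPO promoter activity; plate controls were median of neutral control wells for no effect and mitoxantrone controls for full effect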
HIV Env fusion: inhibitors of HIV Env-mediated cell fusion | HeLa-JRFL Env/CEM21 cell fusion, luciferase | inhibition, % at 12.3 µM | hit rate 1.1% among 360,000;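 active = mean replicate inhibition score of at least 50 and every replicate individually at or above 50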;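 also: 0% = plate neutral controls and 100% = maraviroc near 300 nM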
EWS-Fli block: blocks EWS/Fli oncoprotein-driven transcription; A673 NR0B1-luciferase reporter, viability-normalised; inhibition, % at 12.6 µM; hit rate 0.67% among 350,000; AID 651661;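 active = mean inhibition of at least 50% after viability correction, with every replicate also passing that limit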;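 also: firefly luciferase signal divided by Alamar Blue viability fluorescence both relative to DMSO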
PGC1a acetyl inh: modulators of PGC1a acetylation; U2OS PGC1a acetylation, AlphaScreen anti-acetyl-lysine; with virally co-expressed GCN5 acetyltransferase; inhibition, % at 15.6 µM; hit rate 0.17% among 350,000; AID 651687;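 active = every replicate shows inhibition of at least 40%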;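 also: 0% = neutral control wells and 100% = positive control wells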
FGF22 binding: binders of recombinant human FGF22 by thermal shift. hit rate 1.5% among 340,000. SYPRO orange fluorescence; percent of sucrose octasulfate shift, DMSO zero. AID 651658. activity (Tm shift, normalised), % at 9.99 µM;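 active = mean Tm shift, scaled 0 neutral to 100 positive control, at about 1.3% or above, every replicate too, limit read from the data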
Target sequence (Q9HCT0 whole entry, looked up): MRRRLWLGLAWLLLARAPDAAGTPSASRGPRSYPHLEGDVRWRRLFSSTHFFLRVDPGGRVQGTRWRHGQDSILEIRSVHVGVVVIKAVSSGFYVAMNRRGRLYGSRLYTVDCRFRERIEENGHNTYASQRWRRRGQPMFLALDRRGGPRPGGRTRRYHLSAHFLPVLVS
FN deposit inh: fibronectin deposition inhibition; AH1F fibroblasts, Alexa488-fibronectin deposition fluorescence, overnight; inhibition, % at 12.6 µM; hit rate 0.086% among 350,000;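 active = mean inhibition across replicates of 30% or more, regardless of how many single replicates reach that level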;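 also: positive control wells lacked labelled fibronectin entirely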
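Test system: AH1F fibroblast monolayer depositing Alexa488-labelled fibronectin into matrix. Input: 10000 cells per well. Technique: fluorescence, ex 485 nm, em 525 nm. Buffer or medium: DMEM plus 2% serum, read in PBS. Timing: 1 h cell adhesion before compound, then overnight fibronectin incubation. Compound: single dose, pinned. Read-out basis: inhibition from reduced deposited-fibronectin fluorescence.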
Starred values were filed as active, the others as inactive; . = no result shown; [ ] = another dose, or the depositor's remark. Sampled rows, rich in hits. Any-hit rate of the full collection: about 3.1%.

SMILES	PAX8 reporter	HIV Env fusion	EWS-Fli block	PGC1a acetyl inh	FGF22 binding	FN deposit inh
O=C1C=CCCN1C(=O)/C=C/c1ccccc1Cl	-3	-98[16.7 µM]	62*	73*	0	.
COc1ccc(NC(=O)N[C@@H]2CC[C@H](CCn3cc(-c4ccc(F)cc4)nn3)O[C@H]2CO)cc1	3	-25[16.7 µM]	-1	-2	0	-11
O=C(C[C@H]1CC[C@H]2[C@@H](COC[C@H](O)CN2C(=O)Nc2ccc(Cl)c(Cl)c2)O1)NC1CCC1	23	6[16.7 µM]	-8	2	0	-10
C/C(=N\Nc1ccc([N+](=O)[O-])cc1)c1cc2ccccc2o1	23	-22	-23	-1	44*	-1
COCC(C)NC(=O)CCc1nnc(C2(c3ccc(Cl)cc3)CCC2)o1 (stereo unspecified)	-83	-17	.	.	.	-7
C/C=C/c1ccc2c(c1)O[C@@H](CN(C)C(=O)Cc1ccncc1)[C@@H](C)CN([C@@H](C)CO)S2(=O)=O	1	-45[16.7 µM]	-2	-2	0	.
C[C@@H]1CN([C@H](C)CO)C(=O)c2cc(NC(=O)Nc3ccc(C(F)(F)F)cc3)ccc2O[C@@H](C)CCCCO[C@H]1CN(C)C(=O)Nc1ccc(F)cc1	84*	47[16.7 µM]	8	-11	1.4*	.
COc1ccccc1C#Cc1ccc2c(c1)O[C@@H](CN(C)Cc1ccccc1)[C@@H](C)CN([C@@H](C)CO)S2(=O)=O	.	25[16.7 µM]	12	-11	-1	.
O=C([C@H]1[C@H](CO)[C@H]2Cn3c(ccc(-c4ccncc4)c3=O)[C@H]2N1CCC(F)(F)F)N1CCOCC1	8	.	4	.	0	.
COc1ccccc1C(=O)N/C(=C/c1ccc(Br)cc1)C(=O)N1CCCC1	9	36	11	5	0	32*
COC(=O)[C@]12C[C@H](CC(=O)NCC34CC5CC(CC(C5)C3)C4)C(=O)N(CCC3=CCCCC3)C1=C[C@H](C(C)(C)C)O[C@@H]2C	-10	53	8	.	0	11
CCOc1ccc(-c2ccc(SC)nn2)cc1	75*	-2	79*	.	0	.
CC=Cc1ccc2n(c1=O)C[C@@H]1[C@@H](CO)[C@H](C(=O)NCC)[C@H]2N1C(=O)c1ccc(F)cc1 (mixture of isomers)	-12	.	-3	.	0	.
NC(=O)CNc1ncc(C(F)(F)F)cc1Cl	6	-6	5	1	0	-8
Cc1ccc(C(O)c2ncc(-c3cccc4ccccc34)[nH]2)cc1F (stereo unspecified)	0	-3	7	-15	0	30*
O=C(NCCSc1ccccn1)c1ccc(Cl)cc1	-140	-67	-111	-35	0	.
O=C(O)c1ccc2nc(-c3ccccc3)sc2c1	74*	44	28	10	.	.
O=C(O)C[C@H]1CC[C@H](NC(=O)c2ccncc2)[C@@H](CO)O1	3	8[16.7 µM]	-3	-6	0	-12
COc1ccc(N(C(=O)c2cnsn2)C(C(=O)NC2CCCCC2)c2ccncc2)cc1 (stereo unspecified)	21	17	5	.	43*	-13
COc1ccccc1C(=O)N/C(=C\c1ccc(Br)cc1)C(=O)NCC(=O)O	-10	20	0	.	0	-2
CN(C)S(=O)(=O)N1CCN(CC(O)COc2ccc3cc(Br)ccc3c2)CC1 (stereo unspecified)	.	.	.	-8	.	.
CCC(C)c1ccc(NC(=O)c2ccco2)cc1 (stereo unspecified)	4	-170	58*	-1	0	-5
CC(=O)C1=C(C)N(Cc2ccc(F)cc2)C(=S)NC1c1cccc(Cl)c1 (stereo unspecified)	8	12	0	.	0	6
Cc1ccc(N/C=C/C(=O)c2cccs2)cc1	25	-67	59*	-9	1	-16
CCC(C)(CC(=O)O)CC(=O)Nc1cc(C(F)(F)F)cc(C(F)(F)F)c1 (stereo unspecified)	-15	10	11	68*	0	1
SMILES	PAX8 reporter	HIV Env fusion	EWS-Fli block	PGC1a acetyl inh	FGF22 binding	FN deposit inh
C[C@@H]1CCCCO[C@@H](CN(C)Cc2ccc(Cl)c(Cl)c2)[C@H](C)CN([C@H](C)CO)C(=O)c2cc(NC(=O)CCC(F)(F)F)ccc2O1	7	-27[16.7 µM]	11	-15	-1	.
C[C@@H]1CCCCO[C@@H](CN(C)S(=O)(=O)c2ccccc2)[C@H](C)CN([C@H](C)CO)C(=O)c2cc(NC(=O)Nc3ccc(F)cc3)ccc2O1	73*	35[16.7 µM]	16	-4	-1	.
CC(NC(=O)c1ccccc1N)c1ccccc1 (stereo unspecified)	5	-7	-11	.	43*	-1
O=C(Nc1nc(-c2ccccn2)cs1)c1ccc([N+](=O)[O-])o1	80*	-46	0	-11	1	15
CCOc1cc(-c2c(C#N)c(=O)[nH]c3c2c(C)nn3-c2ccc(F)cc2)ccc1O	.	57*	.	.	.	1
Nc1ccc(C(=O)OCC(=O)N2CCOCC2)cc1[N+](=O)[O-]	-71	-23	-12	12	43*	4
O=C(COC(=O)CSCc1ccccc1)NCc1ccccc1	11	6	-1	7	43*	2
O=C(c1ccc(Br)cc1)c1cc([N+](=O)[O-])ccc1N1CCCCC1	97*	-92	.	-22	.	-3
O=C(Nc1ccccc1F)NC1CCN(Cc2nnnn2Cc2ccc(F)cc2)CC1	.	-16	.	.	.	6
O=C(Nc1ccc(F)cc1)N[C@@H]1C=C[C@@H](CC(=O)N2CCCCC2)O[C@H]1CO	-9	0[16.7 µM]	4	3	0	9
COc1ccc(-c2c[n+]3c(n2-c2c(C)n(C)n(-c4ccccc4)c2=O)CCCCC3)cc1	0	8	-5	19	43*	-1
COc1cc(OC)c2c(-c3cccc(/C=C/c4ccc(F)cc4)c3)cc(=O)oc2c1	-88	-177	-80	.	0	.
N=c1nc2n(cc1F)C1OC(CO)C(O)C1O2 (stereo unspecified)	44	69*	37	0	0	4
